Measurements from ChEMBL document CHEMBL6083209, “Pyridazinone-based derivatives as anticancer agents endowed with anti-microbial activity: molecular design, synthesis, and biological investigation” (RSC Med Chem, 2024).
Values after ≈ are worked out from the molar mass of the structure shown.

Tests used:
[1] = tested on: Staphylococcus aureus; assay: Antimicrobial activity against Staphylococcus aureus; type: functional
[2] = target: Vascular endothelial growth factor receptor 2 (Homo sapiens, UniProt P35968); assay: Inhibition of VEGFR2 (unknown origin)
Vascular endothelial growth factor receptor 2, sequence (P35968 whole entry): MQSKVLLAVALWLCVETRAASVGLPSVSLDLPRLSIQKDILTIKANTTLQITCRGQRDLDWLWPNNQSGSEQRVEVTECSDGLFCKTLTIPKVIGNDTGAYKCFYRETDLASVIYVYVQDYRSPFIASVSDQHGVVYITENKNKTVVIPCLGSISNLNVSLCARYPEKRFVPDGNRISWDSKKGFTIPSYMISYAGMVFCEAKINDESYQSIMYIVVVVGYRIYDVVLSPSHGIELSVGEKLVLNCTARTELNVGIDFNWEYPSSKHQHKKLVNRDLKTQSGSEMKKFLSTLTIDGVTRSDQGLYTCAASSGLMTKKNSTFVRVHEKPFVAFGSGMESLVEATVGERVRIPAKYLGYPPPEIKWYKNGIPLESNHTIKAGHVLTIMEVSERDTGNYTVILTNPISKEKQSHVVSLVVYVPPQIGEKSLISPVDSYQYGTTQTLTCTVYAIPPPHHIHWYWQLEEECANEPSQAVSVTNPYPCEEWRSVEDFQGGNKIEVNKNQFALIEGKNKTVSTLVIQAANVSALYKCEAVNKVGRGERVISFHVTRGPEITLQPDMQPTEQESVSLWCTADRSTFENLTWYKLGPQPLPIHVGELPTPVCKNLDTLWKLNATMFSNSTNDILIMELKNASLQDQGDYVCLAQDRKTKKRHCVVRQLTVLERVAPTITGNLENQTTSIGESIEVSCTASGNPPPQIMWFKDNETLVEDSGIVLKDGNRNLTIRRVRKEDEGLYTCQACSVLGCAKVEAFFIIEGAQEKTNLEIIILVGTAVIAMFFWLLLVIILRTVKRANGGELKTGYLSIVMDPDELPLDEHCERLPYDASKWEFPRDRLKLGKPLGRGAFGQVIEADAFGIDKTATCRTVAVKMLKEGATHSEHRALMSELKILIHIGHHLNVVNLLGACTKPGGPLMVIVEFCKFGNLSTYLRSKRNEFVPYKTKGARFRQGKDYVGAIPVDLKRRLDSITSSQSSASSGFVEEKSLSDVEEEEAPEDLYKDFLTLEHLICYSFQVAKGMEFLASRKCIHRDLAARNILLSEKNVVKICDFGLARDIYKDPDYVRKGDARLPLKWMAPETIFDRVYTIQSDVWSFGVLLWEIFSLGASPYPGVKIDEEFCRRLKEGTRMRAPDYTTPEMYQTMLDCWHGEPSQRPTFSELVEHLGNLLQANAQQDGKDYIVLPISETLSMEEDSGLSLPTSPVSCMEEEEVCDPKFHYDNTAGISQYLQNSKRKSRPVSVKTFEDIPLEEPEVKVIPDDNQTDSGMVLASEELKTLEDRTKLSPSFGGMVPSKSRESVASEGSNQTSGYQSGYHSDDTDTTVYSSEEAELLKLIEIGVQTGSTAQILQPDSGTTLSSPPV

[3] = tested on: SK-MEL-2; assay: Antiproliferative activity against human SK-MEL-2 cells assessed as growth inhibition incubated for 48 hrs by SRB method; type: functional
Summary of the method: (§1)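 NCI-60 five-dose screen at 0.01, 0.1, 1, 10 and 100 μM, triplicate wells per dose. Cells were in RPMI 1640 with 5% FBS and 2 mM L-glutamine, pre-grown 24 h and then treated for 48 h at 37 °C. Read-out was TCA fixation and SRB absorbance at 515 nm.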

[4] = tested on: PC-3; assay: Antiproliferative activity against human PC-3 cells assessed as growth inhibition incubated for 48 hrs by SRB method; type: functional; summary of the method: as §1
[5] = tested on: NCI/ADR-RES; assay: Antiproliferative activity against human NCI-ADR-RES cells assessed as growth inhibition at 10 uM incubated for 48 hrs by SRB method; type: functional; details: read-out: GI
Summary of the method: (§2)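 NCI-60 one-dose screen at 10 μM. Cells were grown in RPMI 1640 with 5% FBS and 2 mM L-glutamine and plated at 5000–40 000 cells/well for 24 h. Drug exposure was 48 h at 37 °C, 5% CO2. Cells were fixed with TCA, stained with 0.4% SRB and read at 515 nm. Growth is expressed as percent of untreated control and time-zero plates.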

[6] = tested on: DU-145; assay: Antiproliferative activity against human DU-145 cells assessed as growth inhibition at 10 uM incubated for 48 hrs by SRB method; type: functional; details: read-out: GI; summary of the method: as §2
[7] = tested on: EKVX; assay: Antiproliferative activity against human EKVX cells assessed as growth inhibition incubated for 48 hrs by SRB method; type: functional; summary of the method: as §1
[8] = tested on: SNB-75; assay: Antiproliferative activity against human SNB-75 cells assessed as growth inhibition incubated for 48 hrs by SRB method; type: functional; summary of the method: as §1
[9] = tested on: UACC-62; assay: Antiproliferative activity against human UACC-62 cells assessed as growth inhibition incubated for 48 hrs by SRB method; type: functional
Summary of the method: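 NCI-60 five-dose screen at 0.01, 0.1, 1, 10 and 100 μM, triplicate wells per dose. Cells grown in RPMI 1640/5% FBS, preincubated 24 h, then exposed 48 h at 37 °C. TCA fixation, SRB stain, A515.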

[10] = tested on: Escherichia coli; assay: Antimicrobial activity against Escherichia coli ATCC 25922 by broth microdilution method
[11] = tested on: M14; assay: Antiproliferative activity against human M14 cells assessed as growth inhibition incubated for 48 hrs by SRB method; type: functional; summary of the method: as §1
[12] = tested on: SF-295; assay: Antiproliferative activity against human SF-295 cells assessed as growth inhibition incubated for 48 hrs by SRB method; type: functional; summary of the method: as §1
[13] = tested on: SK-MEL-28; assay: Antiproliferative activity against human SK-MEL-28 cells assessed as growth inhibition incubated for 48 hrs by SRB method; type: functional; summary of the method: as §1
[14] = tested on: UACC-257; assay: Antiproliferative activity against human UACC-257 cells assessed as growth inhibition incubated for 48 hrs by SRB method; type: functional; summary of the method: as §1
[15] = tested on: Candida albicans; assay: Antimicrobial activity against Candida albicans ATCC 10231 by broth microdilution method
[16] = tested on: SN12C; assay: Antiproliferative activity against human SN12C cells assessed as growth inhibition incubated for 48 hrs by SRB method; type: functional; summary of the method: as §1
[17] = tested on: SK-OV-3; assay: Antiproliferative activity against human SK-OV-3 cells assessed as growth inhibition at 10 uM incubated for 48 hrs by SRB method; type: functional; details: read-out: GI; summary of the method: as §2
[18] = tested on: CAKI-1; assay: Antiproliferative activity against human CAKI-1 cells assessed as growth inhibition incubated for 48 hrs by SRB method; type: functional; summary of the method: as §1
[19] = tested on: LOX IMVI; assay: Antiproliferative activity against human LOX IMVI cells assessed as growth inhibition at 10 uM incubated for 48 hrs by SRB method; type: functional; details: read-out: GI; summary of the method: as §2
[20] = tested on: NCI-H23; assay: Antiproliferative activity against human NCI-H23 cells assessed as growth inhibition incubated for 48 hrs by SRB method; type: functional; summary of the method: as §1
[21] = tested on: 786-0; assay: Antiproliferative activity against human 786-0 cells assessed as growth inhibition at 10 uM incubated for 48 hrs by SRB method; type: functional; details: read-out: GI; summary of the method: as §2
[22] = tested on: HOP-92; assay: Antiproliferative activity against human HOP-92 cells assessed as growth inhibition at 10 uM incubated for 48 hrs by SRB method; type: functional; details: read-out: GI; summary of the method: as §2
[23] = tested on: BT-549; assay: Antiproliferative activity against human BT-549 cells assessed as growth inhibition at 10 uM incubated for 48 hrs by SRB method; type: functional; details: read-out: GI; summary of the method: as §2
[24] = tested on: SF-268; assay: Antiproliferative activity against human SF-268 cells assessed as growth inhibition incubated for 48 hrs by SRB method; type: functional; summary of the method: as §1
[25] = tested on: NCI-H226; assay: Antiproliferative activity against human NCI-H226 cells assessed as growth inhibition at 10 uM incubated for 48 hrs by SRB method; type: functional; details: read-out: GI; summary of the method: as §2
[26] = tested on: MDA-MB-468; assay: Antiproliferative activity against human MDA-MB-468 cells assessed as growth inhibition at 10 uM incubated for 48 hrs by SRB method; type: functional; details: read-out: GI; summary of the method: as §2
[27] = tested on: MCF7; assay: Antiproliferative activity against human MCF7 cells assessed as growth inhibition incubated for 48 hrs by SRB method; type: functional; summary of the method: as §1
[28] = tested on: HOP-62; assay: Antiproliferative activity against human HOP-62 cells assessed as growth inhibition at 10 uM incubated for 48 hrs by SRB method; type: functional; details: read-out: GI; summary of the method: as §2
[29] = tested on: U-251; assay: Antiproliferative activity against human U-251 cells assessed as growth inhibition at 10 uM incubated for 48 hrs by SRB method; type: functional; details: read-out: GI; summary of the method: as §2
[30] = tested on: HOP-92; assay: Antiproliferative activity against human HOP-92 cells assessed as growth inhibition incubated for 48 hrs by SRB method; type: functional; summary of the method: as §1
[31] = tested on: Staphylococcus aureus; assay: Antimicrobial activity against Staphylococcus aureus ATCC 29213 by broth microdilution method
[32] = tested on: MCF7; assay: Antiproliferative activity against human MCF7 cells assessed as growth inhibition at 10 uM incubated for 48 hrs by SRB method; type: functional; details: read-out: GI; summary of the method: as §2
[33] = tested on: UO-31; assay: Antiproliferative activity against human UO-31 cells assessed as growth inhibition at 10 uM incubated for 48 hrs by SRB method; type: functional; details: read-out: GI
Summary of the method: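 NCI-60 one-dose screen at 10 μM. Cells grown in RPMI 1640 with 5% FBS and 2 mM L-glutamine, plated at 5000–40 000 cells/well and preincubated 24 h at 37 °C, 5% CO2. Drug exposure 48 h. Fixed with TCA and stained with 0.4% SRB, absorbance read at 515 nm. Percent growth calculated against untreated control and time-zero plates.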

[34] = tested on: OVCAR-8; assay: Antiproliferative activity against human OVCAR-8 cells assessed as growth inhibition incubated for 48 hrs by SRB method; type: functional; summary of the method: as §1
[35] = tested on: MDA-MB-468; assay: Antiproliferative activity against human MDA-MB-468 cells assessed as growth inhibition incubated for 48 hrs by SRB method; type: functional; summary of the method: as §1
[36] = tested on: A549; assay: Antiproliferative activity against human A549 cells assessed as growth inhibition at 10 uM incubated for 48 hrs by SRB method; type: functional; details: read-out: GI; summary of the method: as §2

For `N#Cc1ccc(Oc2ccc3cccc(NC(=O)Nc4ccc(Cl)c(C(F)(F)F)c4)c3c2)cc1`, the MIC [1] was 1 µg/mL (≈ 2.08 µM).
Work on `O=C(Nc1ccc(Oc2ccc(=O)[nH]n2)cc1)Nc1ccc(Cl)c(Cl)c1` yielded an MIC [1] of 0.5 µg/mL (≈ 1.28 µM).
`N#Cc1ccc(Oc2cccc(NC(=O)Nc3ccc(Cl)c(C(F)(F)F)c3)c2)cc1Cl` gave an MIC [1] of 0.5 µg/mL (≈ 1.07 µM).
For `O=C(Nc1ccc(Cl)c(C(F)(F)F)c1)Nc1ccc(Cl)c(C(F)(F)F)c1`, the IC50 [2] was 1.13 nM and the MIC [1] was 0.25 µg/mL (≈ 0.599 µM).
`O=C(Nc1ccc(-c2ccc(=O)[nH]n2)cc1)Nc1ccc(Cl)c(C(F)(F)F)c1` was tested, and the IC50 [2] was 1800 nM and the MIC [1] was > 128 µg/mL.
In the case of `O=C(Nc1ccc(Oc2ccc(=O)[nH]n2)cc1)Nc1ccc(Cl)c(C(F)(F)F)c1`, the MIC [1] is reported as > 128 µg/mL.
With `O=c1ccc(/C=C/c2ccc(NC(=S)Nc3cccc(Br)c3)cc2)n[nH]1` the GI50 [3] was 1860 nM, the GI50 [4] was 3630 nM and the inhibition of growth at 10 µM [5] was 85.7%. The inhibition of growth at 10 µM [6] was 91.5%, the GI50 [7] was 3540 nM and the GI50 [8] was 3980 nM. It also gave a GI50 [9] of 2340 nM, an MIC [10] of 512 µg/mL (≈ 1200 µM) and a GI50 [11] of 2570 nM. It also gave a GI50 [12] of 2690 nM, a GI50 [13] of 2000 nM and a GI50 [14] of 3240 nM. It also gave an MIC [15] of 512 µg/mL (≈ 1200 µM), a GI50 [16] of 3020 nM and an inhibition of growth at 10 µM [17] of 82.6%. It also gave a GI50 [18] of 2570 nM, an inhibition of growth at 10 µM [19] of 88.8% and a GI50 [20] of 3540 nM. It also gave an inhibition of growth at 10 µM [21] of 88.2%, an inhibition of growth at 10 µM [22] of 100% and an inhibition of growth at 10 µM [23] of 95.5%. For the same compound, the GI50 [24] was 2820 nM, the inhibition of growth at 10 µM [25] was 88.2% and the inhibition of growth at 10 µM [26] was 88.1%. For the same compound, the GI50 [27] was 2440 nM, the inhibition of growth at 10 µM [28] was 98.1% and the inhibition of growth at 10 µM [29] was 100%. The GI50 [30] was 2510 nM, the MIC [31] was 128 µg/mL (≈ 300 µM) and the inhibition of growth at 10 µM [32] was 72.7%. It also gave an inhibition of growth at 10 µM [33] of 76.2%, a GI50 [34] of 3470 nM and a GI50 [35] of 1660 nM. It also gave an inhibition of growth at 10 µM [36] of 74%.
With `O=C(NC(=S)Nc1ccc(Cl)cn1)c1ccc(N2CCCCC2)c([N+](=O)[O-])c1` the MIC [1] was 0.06 µg/mL (≈ 0.143 µM).
Compound `O=C(Nc1ccc2c(c1)OC(F)(F)O2)Nc1ccc(Cl)c(C(F)(F)F)c1` has an MIC [1] of 0.3 µg/mL (≈ 0.76 µM).
`N#Cc1ccc(Oc2cccc(NC(=O)Nc3ccc(Cl)c(C(F)(F)F)c3)c2)c(F)c1` was tested, and the MIC [1] was 0.5 µg/mL (≈ 1.11 µM).
With `O=C(Nc1ccc(Cl)c(C(F)(F)F)c1)C(CCl)C(=O)Nc1ccc(Cl)c(C(F)(F)F)c1` the MIC [1] was 0.5 µg/mL (≈ 0.985 µM).
`O=c1ccc(-c2ccc(NC(=S)Nc3cccc(Cl)c3)cc2)n[nH]1` showed an MIC [10] of 256 µg/mL (≈ 717 µM), an MIC [15] of 16 µg/mL (≈ 44.8 µM) and an MIC [31] of 128 µg/mL (≈ 359 µM).
